Assay outcomes: PubChem BioAssay, several laboratories
hERG protect = hERG (human) protection from proarrhythmic block; Q12809; activation (rescue from dofetilide block), less the hit threshold, % at 10 µM; AID 1511; 310,000 compounds, 0.51% hits; CHO-hERG, FluxOR thallium flux, dofetilide IC70 present;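 active = activation above the mean of controls blocked by dofetilide plus 5 SD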;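 note: thallium influx through hERG after potassium depolarization seen as dye fluorescence rise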
Target sequence (Q12809 whole entry, looked up): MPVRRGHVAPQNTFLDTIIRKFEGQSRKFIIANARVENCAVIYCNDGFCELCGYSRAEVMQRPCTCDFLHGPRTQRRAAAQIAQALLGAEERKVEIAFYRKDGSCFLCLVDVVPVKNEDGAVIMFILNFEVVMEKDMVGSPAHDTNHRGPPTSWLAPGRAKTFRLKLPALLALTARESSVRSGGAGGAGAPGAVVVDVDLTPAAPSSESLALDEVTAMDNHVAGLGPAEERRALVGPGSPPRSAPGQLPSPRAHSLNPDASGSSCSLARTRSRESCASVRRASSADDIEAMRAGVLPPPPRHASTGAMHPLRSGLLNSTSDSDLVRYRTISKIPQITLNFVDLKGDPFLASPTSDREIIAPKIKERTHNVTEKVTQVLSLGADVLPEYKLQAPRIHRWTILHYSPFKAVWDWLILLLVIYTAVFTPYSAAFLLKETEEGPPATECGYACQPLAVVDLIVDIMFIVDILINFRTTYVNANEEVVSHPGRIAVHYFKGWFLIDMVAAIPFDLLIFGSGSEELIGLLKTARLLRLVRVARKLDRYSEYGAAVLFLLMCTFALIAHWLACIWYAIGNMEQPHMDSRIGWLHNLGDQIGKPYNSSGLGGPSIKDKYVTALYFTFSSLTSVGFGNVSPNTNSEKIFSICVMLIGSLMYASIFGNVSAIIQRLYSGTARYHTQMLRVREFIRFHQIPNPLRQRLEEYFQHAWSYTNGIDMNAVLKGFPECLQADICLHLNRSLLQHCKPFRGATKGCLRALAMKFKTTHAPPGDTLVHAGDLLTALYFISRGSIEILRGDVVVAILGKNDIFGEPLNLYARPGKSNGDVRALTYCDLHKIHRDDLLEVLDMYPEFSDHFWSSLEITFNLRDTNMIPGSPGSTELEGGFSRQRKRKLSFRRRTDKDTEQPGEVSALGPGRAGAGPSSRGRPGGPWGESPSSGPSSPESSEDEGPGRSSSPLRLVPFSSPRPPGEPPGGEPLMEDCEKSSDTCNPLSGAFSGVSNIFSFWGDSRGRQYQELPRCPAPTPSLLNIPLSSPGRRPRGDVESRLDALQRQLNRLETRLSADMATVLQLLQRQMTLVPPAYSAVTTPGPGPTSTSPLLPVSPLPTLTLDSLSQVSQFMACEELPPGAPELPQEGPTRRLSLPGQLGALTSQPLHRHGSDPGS
KCNQ1 inh = inhibitors of human KCNQ1 potassium channel; P51787; CHO-K1 KCNQ1, FluxOR thallium flux fluorescence; stronger effect = higher value; B-score at 10 µM; 310,000 compounds, 1.3% hits; AID 2642;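 active = compounds whose thallium flux B-score, printed positive for inhibition, exceeds three library SD while starting fluorescence stays within three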;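 note: channel opened by potassium depolarization with thallium stimulus after 20 min compound exposure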
KCNK3 inh = human KCNK3 channel inhibition, primary screen | O14649 | CHO-KCNK3 thallium flux, FluxOR fluorescence; stronger effect = lower value | B-score at 10 µM | 340,000 compounds, 0.84% hits | AID 602410;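 active = B-score under library mean minus 4 SD, starting fluorescence ratio at most library mean plus 5 SD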;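 note: more negative B-score means stronger inhibition of thallium flux through KCNK3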
KCNK9 block = blocks the human KCNK9 two-pore domain potassium channel | AID 488922 | Q9NPC2 | 310,000 compounds, 1.2% hits | B-score at 10 µM | HEK293 KCNK9, FluxOR thallium flux fluorescence; stronger effect = lower value;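 active = ratio B-score over 3 SD below the library mean, with starting fluorescence within 5 SD of its mean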;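 note: negative B-score means less thallium flux so channel inhibition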
KCNQ1 act = human KCNQ1 channel potentiation or activation. CHO-K1 KCNQ1, thallium flux FluxOR fluorescence; stronger effect = higher value. B-score at 10 µM. 310,000 compounds, 0.35% hits;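 active = fluorescence ratio B-score, a plate-corrected score, at least three library SD, with initial intensity B-score within 5 SD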
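assay system = CHO-K1 cells stably expressing KCNQ1 | medium = assay buffer, equal DMSO in all wells | timing = 37 °C overnight plating, 90-min dark dye load, 20-min compound pretreatment | measured by = kinetic FluxOR thallium fluorescence, 10-s 1-Hz baseline, 110-s post-stimulus read | measure = fluorescence change relative to baseline, converted to B score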
Cl transport mod = KCC2 (human) Cl- transport modulation; Q9H2X9; KCC2 cells, thallium flux FluoZin-2 fluorescence; B-score of Tl+ flux slope (higher = more flux/activation; lower = inhibition) at 10 µM; 190,000 compounds, 2.2% hits;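 active = thallium flux slope and its plate-corrected score both differing from the plate sample mean at a set confidence after two filtering rounds, in either direction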;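 note: slope of fluorescence scaled to starting intensity during 10 to 20 s after thallium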
KCC2 sec1 = confirmation of human KCC2 transport modulators. shares compounds with Cl transport mod. HEK293-KCC2, thallium flux, FluoZin2 fluorescence; stronger effect = higher value. normalised thallium flux (F/F0 slope) at 10 µM. 3,700 compounds, 15% hits. AID 1713;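 active = thallium flux slope above the same plate's solvent-only control mean plus 3 SD; inconclusive = the two replicate wells disagree; inactive = no significant difference from solvent-only control wells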
KCC2 bumet counter = bumetanide-insensitive thallium flux in KCC2 cells with ouabain, counter-screen; HEK293-KCC2 + bumetanide/ouabain, thallium flux FluoZin2; stronger effect = higher value; AID 1714; 3,700 compounds, 49% hits; normalized thallium flux at 10 µM; shares compounds with Cl transport mod;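 active = thallium entry rate above the same plate's blocked-transporter control wells by more than 3 SD; inconclusive = the two repeat wells disagree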;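 note: raw slope of fluorescence over initial fluorescence between 10 and 20 s after thallium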
KCC2 sec2 = KCC2 (human) modulation, second secondary assay; shares compounds with Cl transport mod; HEK293-KCC2, thallium flux FluoZin2 fluorescence; actives lie on both sides; F/F0 rise rate, 10–20 s post-thallium; normalized thallium flux at 10 µM; 3,700 compounds, 23% hits;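 active = thallium flux slope more than 3 SD above or below the plate's solvent-only control mean, mostly below; inconclusive = the two repeat wells disagreed; inactive = no significant shift from solvent-only controls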;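 note: raw slope with 0.1% DMSO as baseline and bumetanide as block control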
HEK293 Tl flux = counter-screen for KCC2 modulators: effect in parental HEK293 cells | shares compounds with Cl transport mod | AID 1716 | thallium flux FluoZin2, ouabain; baseline-ratio fluorescence slope, 10–20 s after thallium | 3,700 compounds, 46% hits | thallium flux rate (normalised fluorescence) at 10 µM;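 active = thallium flux rate significantly above the same plate's solvent-only control wells, beyond their mean plus 3 SD; inconclusive = the two replicate wells gave conflicting results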
KCC2 ouabain = confirmation of human KCC2 modulators with ouabain | shares compounds with Cl transport mod | HEK293-KCC2, thallium flux FluoZin2 fluorescence; bidirectional: low = inhibitor, high = activator | raw Tl+ flux slope (below DMSO = inhibition, above = activation) at 10 µM | 3,700 compounds, 48% hits | AID 1717;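 active = thallium flux slope beyond 3 SD from same-plate DMSO control mean in most replicates, usually higher, sometimes lower; inconclusive = repeat tests gave conflicting results; inactive = no significant difference from controls in most replicates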;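 note: slope of initial-normalized fluorescence between seconds 10 and 20 after thallium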
HEK counter2 = acts in parental HEK cells, second KCC2 counter-screen; shares compounds with Cl transport mod; thallium flux slope at 10 µM; HEK293 parental, thallium flux FluoZin-2 fluorescence slope; 3,700 compounds, 33% hits;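 active = thallium flux slope above the same plate's solvent-control mean plus 3 SD in both duplicate wells; inconclusive = duplicate wells that disagreed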;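 note: run without ouabain in cells lacking the KCC2 cotransporter; slope of fluorescence scaled to its starting value between 10 and 20 s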
* marks the source's active call; other numbers are inactive results; i = inactive; ? = inconclusive; . = no result given. Hits are enriched below; roughly 4.1% of the tested compounds scored in any of these assays.

SMILES	hERG protect	KCNQ1 inh	KCNK3 inh	KCNK9 block	KCNQ1 act	Cl transport mod	KCC2 sec1	KCC2 bumet counter	KCC2 sec2	HEK293 Tl flux	KCC2 ouabain	HEK counter2
CC(C)(C)c1ccc(C(=O)/C=C2\NC(=O)CS2)cc1	0	i	i	i	i	31*	0.0074	0.049*	0.05*	0.035*	0.043*	0.037*
c1coc(CNc2nc3nonc3nc2NCc2ccco2)c1	.	.	i	.	.	.	?	0.0049	0.028*	0.0073	0.019	0.011
CCOc1ccccc1NC(=O)CSc1nc2ccccc2nc1N1CCOCC1	-12	i	i	i	i	.	.	.	.	.	.	.
O=C(NC1CCN(Cc2ccccc2)C1)c1cc(COc2ccc(F)cc2F)on1 (configuration not stated)	-10	i	i	i	i	.	0.0064	0.0048	?	0.0074	0.019	0.0099
Cc1cccc(-c2nc3c(c(SCC(=O)N4CCOCC4)n2)COC(C)(C)C3)c1	-12	i	i	i	i	.	.	.	.	.	.	.
O=S(=O)(c1ccccc1)N1CCN(c2ncnc3scc(-c4ccccc4)c23)CC1	-7	i	i	i	i	.	.	.	.	.	.	.
O=C(NCC(c1ccco1)N1CCCC1)c1cc2cc(Cl)ccc2o1 (configuration not stated)	.	.	i	.	.	.	.	.	.	.	.	.
Cn1c(Cc2c[nH]c3ccccc23)n[nH]c1=S	-5	i	i	i	i	.	0.0063	0.0061	0.028	?	?	0.0092
CSc1nc(Oc2ccccc2)c2sccc2n1	-8	i	i	i	i	.	.	.	.	.	.	.
Cc1csc(NC(=O)CSc2ccc(-c3ccccn3)nn2)n1	-8	i	i	i	i	-4.9*	0.017	0.0048	0.023*	?	0.012*	0.0099
CCCn1nnc(NCc2ccc(OCc3cccs3)c(OC)c2)n1	-11	i	i	i	i	-2.9*	0.0069	0.0046	0.028	0.0073	?	0.01
CC(C)(C)c1ccc(-c2n[nH]c(=S)n2/N=C/c2ccncc2)cc1	0	i	i	i	i	5.6*	0.011	0.018*	0.032	0.013*	?	0.011
Cc1nc2ccc(NC(=S)NC3CCCCC3)cc2nc1C	-5	i	i	i	i	-0.093	.	.	.	.	.	.
CCOC(=O)c1sc(-c2ccc(Cl)cc2)nc1O	-4	i	i	i	i	15*	0.0096	0.022*	0.032	0.011*	0.024	?
COc1ccc(C(=O)NC(=S)N2CCCC2)cc1	3	i	i	i	i	.	.	.	.	.	.	.
COc1ccc(/C=C2\CCc3ccccc3C2=O)cc1CN1CCOCC1	-8	i	i	i	i	-5*	?	?	0.023*	0.0072	?	0.01
N#C/C(=C\c1ccc(-c2ccccc2Cl)o1)C(=O)Nc1nc2ccccc2s1	10*	i	i	i	i	6.8*	0.0069	0.024*	0.037	0.032*	0.029*	0.034*
